In ChEMBL document CHEMBL3351530, “Analysis of subpocket selectivity and identification of potent selective inhibitors for matriptase and matriptase-2” (J Med Chem, 2014):

Key:
[1] = biological target: T1, Transmembrane protease serine 6 (Homo sapiens, UniProt Q8IU80); assay: Inhibition of human recombinant matriptase-2 using Boc-Gln-Ala-Arg-AMC as substrate by microplate reader analysis
T1 sequence (Q8IU80 whole entry): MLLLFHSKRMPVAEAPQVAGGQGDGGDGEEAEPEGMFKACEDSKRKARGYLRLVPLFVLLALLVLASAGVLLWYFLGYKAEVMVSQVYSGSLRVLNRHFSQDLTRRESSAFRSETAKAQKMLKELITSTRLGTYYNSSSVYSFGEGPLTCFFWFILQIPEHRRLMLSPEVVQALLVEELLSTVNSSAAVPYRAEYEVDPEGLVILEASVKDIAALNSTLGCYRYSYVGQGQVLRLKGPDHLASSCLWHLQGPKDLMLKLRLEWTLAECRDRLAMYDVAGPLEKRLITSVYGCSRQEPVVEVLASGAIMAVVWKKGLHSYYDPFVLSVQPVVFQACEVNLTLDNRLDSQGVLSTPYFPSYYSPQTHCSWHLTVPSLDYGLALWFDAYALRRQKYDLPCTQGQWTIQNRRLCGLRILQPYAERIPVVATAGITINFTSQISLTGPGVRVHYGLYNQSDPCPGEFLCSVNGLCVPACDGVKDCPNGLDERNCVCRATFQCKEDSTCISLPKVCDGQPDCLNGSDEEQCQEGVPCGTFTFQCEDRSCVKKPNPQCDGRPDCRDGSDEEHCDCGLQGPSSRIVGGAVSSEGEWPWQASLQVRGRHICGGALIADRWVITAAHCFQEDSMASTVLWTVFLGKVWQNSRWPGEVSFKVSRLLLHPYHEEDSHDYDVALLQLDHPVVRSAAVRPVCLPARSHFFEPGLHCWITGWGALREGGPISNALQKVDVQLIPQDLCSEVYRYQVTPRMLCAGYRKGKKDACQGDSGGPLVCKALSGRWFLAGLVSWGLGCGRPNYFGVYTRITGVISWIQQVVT
How it was run: (§1)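 Recombinant human matriptase (aa 596−[…]) or matriptase-2 (aa 78−811), active-site titrated with MUGB; 1 nM enzyme at room temperature in 50 mM Tris-HCl, 15 mM NaCl, pH 7.4. AMC release read at 360/441 nm. If inhibition occurred at I/E = 10, Ki came from a Morrison fit; otherwise from substrate-velocity curves fitted to the best reversible model. At least 3 runs in duplicate, mean ± SD.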

[2] = species on record: Homo sapiens; assay: Selectivity ratio of Ki for human recombinant matriptase-2 to Ki for human recombinant matriptase
[3] = biological target: T2, Suppressor of tumorigenicity 14 protein (Homo sapiens, UniProt Q9Y5Y6); assay: Inhibition of human recombinant matriptase using Boc-Gln-Ala-Arg-AMC as substrate by microplate reader analysis; how it was run: as §1
T2 sequence (Q9Y5Y6 whole entry): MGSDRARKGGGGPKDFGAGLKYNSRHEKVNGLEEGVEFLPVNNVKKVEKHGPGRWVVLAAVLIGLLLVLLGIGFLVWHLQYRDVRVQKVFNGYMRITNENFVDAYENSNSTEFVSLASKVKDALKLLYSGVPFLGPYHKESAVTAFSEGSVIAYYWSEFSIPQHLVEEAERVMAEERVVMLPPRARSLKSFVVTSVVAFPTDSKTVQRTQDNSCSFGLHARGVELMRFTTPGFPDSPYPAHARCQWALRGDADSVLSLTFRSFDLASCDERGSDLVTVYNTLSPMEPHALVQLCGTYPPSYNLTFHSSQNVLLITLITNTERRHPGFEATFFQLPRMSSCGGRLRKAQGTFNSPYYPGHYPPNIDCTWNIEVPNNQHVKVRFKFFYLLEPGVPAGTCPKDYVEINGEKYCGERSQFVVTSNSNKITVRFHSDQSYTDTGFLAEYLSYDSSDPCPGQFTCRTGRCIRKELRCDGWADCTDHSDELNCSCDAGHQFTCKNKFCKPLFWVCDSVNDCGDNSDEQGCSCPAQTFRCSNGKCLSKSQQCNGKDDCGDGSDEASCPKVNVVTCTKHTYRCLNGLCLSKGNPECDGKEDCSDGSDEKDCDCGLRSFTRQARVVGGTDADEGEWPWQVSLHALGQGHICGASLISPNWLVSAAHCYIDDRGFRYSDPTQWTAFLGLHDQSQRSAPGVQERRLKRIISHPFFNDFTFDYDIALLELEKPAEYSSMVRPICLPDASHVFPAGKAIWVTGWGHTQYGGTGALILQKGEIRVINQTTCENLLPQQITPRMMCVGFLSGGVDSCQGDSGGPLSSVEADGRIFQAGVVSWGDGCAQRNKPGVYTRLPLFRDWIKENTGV

[4] = species on record: Homo sapiens; assay: Selectivity ratio of Ki for human recombinant matriptase to Ki for human recombinant matriptase-2

Ki [1] [nM] | Ratio Ki [2] | Ki [3] [nM] | Ratio Ki [4] | Structure (SMILES)
2.48 | 1.79 | 1.4 | – | CC(C)C[C@H](NC(=O)[C@@H](N)CCCNC(=N)N)C(=O)N[C@@H](CO)C(=O)N[C@@H](CCCNC(=N)N)C(=O)c1nc2ccccc2s1
6.3 | 45 | 0.14 | – | C[C@H](NC(=O)[C@H](Cc1ccc(O)cc1)NC(=O)[C@@H](N)CCCNC(=N)N)C(=O)N[C@@H](CCCNC(=N)N)C(=O)c1nc2ccccc2s1
1.03 | 0.13 | 7.98 | 8 | N=C(N)NCCC[C@H](NC(=O)[C@H](Cc1ccc(O)cc1)NC(=O)[C@H](CS)NC(=O)[C@@H](N)Cc1c[nH]c2ccccc12)C(=O)c1nc2ccccc2s1
24.8 | 62 | 0.45 | – | C[C@H](NC(=O)[C@H](CC(N)=O)NC(=O)[C@@H](N)CCCCN)C(=O)N[C@@H](CCCNC(=N)N)C(=O)c1nc2ccccc2s1
15.4 | 22 | 0.72 | – | C[C@H](NC(=O)[C@H](CCCNC(=N)N)NC(=O)[C@@H](N)CCCNC(=N)N)C(=O)N[C@@H](CCCNC(=N)N)C(=O)c1nc2ccccc2s1
34.8 | 378 | 0.092 | – | C[C@H](NC(=O)[C@H](CCC(N)=O)NC(=O)[C@@H](N)CO)C(=O)N[C@@H](CCCNC(=N)N)C(=O)c1nc2ccccc2s1
13.5 | 90 | 0.15 | – | CC(C)C[C@H](N)C(=O)N[C@@H](CCC(N)=O)C(=O)N[C@@H](C)C(=O)N[C@@H](CCCNC(=N)N)C(=O)c1nc2ccccc2s1
7.8 | 128 | 0.061 | – | N=C(N)NCCC[C@H](NC(=O)[C@@H]1CCCN1C(=O)[C@H](CCC(N)=O)NC(=O)[C@@H](N)CCCNC(=N)N)C(=O)c1nc2ccccc2s1
47.8 | 49 | 0.91 | – | N=C(N)NCCC[C@H](NC(=O)[C@@H]1CCCN1C(=O)[C@H](CC(N)=O)NC(=O)[C@@H](N)CCCNC(=N)N)C(=O)c1nc2ccccc2s1
1.98 | 0.63 | 3.22 | 2 | CC(C)C[C@H](N)C(=O)N[C@@H](Cc1c[nH]c2ccccc12)C(=O)N[C@@H](Cc1c[nH]c2ccccc12)C(=O)N[C@@H](CCCNC(=N)N)C(=O)c1nc2ccccc2s1
46.8 | 3 | 14.7 | – | N=C(N)NCCC[C@H](NC(=O)[C@@H](N)Cc1c[nH]c2ccccc12)C(=O)N[C@@H](CCC(=O)O)C(=O)N[C@@H](CCCNC(=N)N)C(=O)c1nc2ccccc2s1
0.74 | 4 | 0.18 | – | N=C(N)NCCC[C@H](NC(=O)[C@H](Cc1ccc(O)cc1)NC(=O)[C@H](CCC(N)=O)NC(=O)[C@@H](N)CCCNC(=N)N)C(=O)c1nc2ccccc2s1

Structure (SMILES) | Ki [1] [nM] | Ratio Ki [2] | Ki [3] [nM] | Ratio Ki [4]
N=C(N)NCCC[C@H](NC(=O)[C@H](Cc1ccccc1)NC(=O)[C@H](CCC(N)=O)NC(=O)[C@@H](N)CCCNC(=N)N)C(=O)c1nc2ccccc2s1 | 1.4 | 6 | 0.23 | –
C[C@H](NC(=O)[C@H](CCCCN)NC(=O)[C@@H](N)Cc1ccc(O)cc1)C(=O)N[C@@H](CCCNC(=N)N)C(=O)c1nc2ccccc2s1 | 20.8 | 23 | 0.89 | –
CC(C)[C@H](NC(=O)[C@H](Cc1ccc(O)cc1)NC(=O)[C@@H](N)Cc1ccc(O)cc1)C(=O)N[C@@H](CCCNC(=N)N)C(=O)c1nc2ccccc2s1 | 2.56 | 0.08 | 31.5 | 13
